From ChEMBL document CHEMBL4400539, “Discovery of a Novel Chemotype of Histone Lysine Methyltransferase EHMT1/2 (GLP/G9a) Inhibitors: Rational Design, Synthesis, Biological Evaluation, and Co-crystal Structure” (J Med Chem, 2019) come the findings set out here.

Active and inactive are the calls of the source. The calls are words filed in the database; no cut-off is given here.

The nature of series [1]: Metabolic stability in human liver microsomes assessed as parent compound turn over percentage at 1 mM preincubated for 5 mins followed by NADPH addition and measured for 60 mins by UHPLC analysis. Type of series: ADME, Microsome. The following applies: read-out: Drug metabolism.
Series [2] has as its target Protein arginine N-methyltransferase 3 (Homo sapiens) (UniProt O60678). The series is described as follows: Inhibition of recombinant human PRMT3 at 10 to 25 uM using biotinylated-Histone H4 peptide (1 to 21 residues) as substrate preincubated for 30 mins followed by substrate addition and measured after 60 mins in presence of SAM by AlphaLISA assay relative to control. The method in brief:
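Biotinylated H4(1–21) peptide plus SAM then added for 60 min: PRMT1 0.9 nM, peptide 100 nM, SAM 2 μM; PRMT3 23 nM, peptide 50 nM, SAM 10 μM. Anti-H4R3me AlphaLISA; 10 and 25 μM; three experiments, mean ± SD.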
Background: Bead proximity is the source of the signal in Alpha formats.

In series [3] the target is T1, Histone-lysine N-methyltransferase EHMT2 (Homo sapiens, UniProt Q96KQ7).
T1 sequence (Q96KQ7 whole entry): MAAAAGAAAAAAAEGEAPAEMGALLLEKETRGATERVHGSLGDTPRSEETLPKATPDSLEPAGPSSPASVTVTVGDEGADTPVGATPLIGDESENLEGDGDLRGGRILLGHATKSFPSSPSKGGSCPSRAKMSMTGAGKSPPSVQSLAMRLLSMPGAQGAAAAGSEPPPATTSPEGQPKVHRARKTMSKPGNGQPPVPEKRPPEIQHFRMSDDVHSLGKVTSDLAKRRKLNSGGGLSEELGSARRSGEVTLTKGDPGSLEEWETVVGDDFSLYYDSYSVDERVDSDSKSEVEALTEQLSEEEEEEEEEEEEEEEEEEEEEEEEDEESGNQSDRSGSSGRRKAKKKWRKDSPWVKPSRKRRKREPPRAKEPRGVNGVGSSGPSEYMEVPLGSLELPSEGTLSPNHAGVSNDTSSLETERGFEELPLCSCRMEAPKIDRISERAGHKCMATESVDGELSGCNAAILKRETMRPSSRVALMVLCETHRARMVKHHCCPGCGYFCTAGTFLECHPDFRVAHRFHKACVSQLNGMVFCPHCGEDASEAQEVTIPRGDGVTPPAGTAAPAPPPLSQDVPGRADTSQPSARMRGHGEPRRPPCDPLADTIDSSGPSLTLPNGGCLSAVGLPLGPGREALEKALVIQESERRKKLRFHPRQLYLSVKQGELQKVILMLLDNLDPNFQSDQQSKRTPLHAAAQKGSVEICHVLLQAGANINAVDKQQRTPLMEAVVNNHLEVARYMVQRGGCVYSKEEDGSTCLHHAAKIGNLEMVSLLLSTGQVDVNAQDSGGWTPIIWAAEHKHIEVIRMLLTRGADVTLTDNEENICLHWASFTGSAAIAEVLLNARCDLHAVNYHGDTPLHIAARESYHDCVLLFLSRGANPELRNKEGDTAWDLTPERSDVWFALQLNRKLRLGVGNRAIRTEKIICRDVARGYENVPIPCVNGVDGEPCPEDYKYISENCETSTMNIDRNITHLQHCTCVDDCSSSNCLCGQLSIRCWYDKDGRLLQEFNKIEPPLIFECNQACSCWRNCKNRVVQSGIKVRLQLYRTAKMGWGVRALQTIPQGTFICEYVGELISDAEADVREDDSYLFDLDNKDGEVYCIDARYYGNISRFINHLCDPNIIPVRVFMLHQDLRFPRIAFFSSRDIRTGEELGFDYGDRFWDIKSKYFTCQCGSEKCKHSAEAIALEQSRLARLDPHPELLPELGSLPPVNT
The series is described as follows: Binding affinity to human His-tagged G9a expressed in Escherichia coli Rosetta (DE3) after 30 mins by MST binding assay.

For series [4], the target named is T2, Histone-lysine N-methyltransferase EHMT1 (Homo sapiens) (UniProt Q9H9B1).
T2 sequence (whole entry): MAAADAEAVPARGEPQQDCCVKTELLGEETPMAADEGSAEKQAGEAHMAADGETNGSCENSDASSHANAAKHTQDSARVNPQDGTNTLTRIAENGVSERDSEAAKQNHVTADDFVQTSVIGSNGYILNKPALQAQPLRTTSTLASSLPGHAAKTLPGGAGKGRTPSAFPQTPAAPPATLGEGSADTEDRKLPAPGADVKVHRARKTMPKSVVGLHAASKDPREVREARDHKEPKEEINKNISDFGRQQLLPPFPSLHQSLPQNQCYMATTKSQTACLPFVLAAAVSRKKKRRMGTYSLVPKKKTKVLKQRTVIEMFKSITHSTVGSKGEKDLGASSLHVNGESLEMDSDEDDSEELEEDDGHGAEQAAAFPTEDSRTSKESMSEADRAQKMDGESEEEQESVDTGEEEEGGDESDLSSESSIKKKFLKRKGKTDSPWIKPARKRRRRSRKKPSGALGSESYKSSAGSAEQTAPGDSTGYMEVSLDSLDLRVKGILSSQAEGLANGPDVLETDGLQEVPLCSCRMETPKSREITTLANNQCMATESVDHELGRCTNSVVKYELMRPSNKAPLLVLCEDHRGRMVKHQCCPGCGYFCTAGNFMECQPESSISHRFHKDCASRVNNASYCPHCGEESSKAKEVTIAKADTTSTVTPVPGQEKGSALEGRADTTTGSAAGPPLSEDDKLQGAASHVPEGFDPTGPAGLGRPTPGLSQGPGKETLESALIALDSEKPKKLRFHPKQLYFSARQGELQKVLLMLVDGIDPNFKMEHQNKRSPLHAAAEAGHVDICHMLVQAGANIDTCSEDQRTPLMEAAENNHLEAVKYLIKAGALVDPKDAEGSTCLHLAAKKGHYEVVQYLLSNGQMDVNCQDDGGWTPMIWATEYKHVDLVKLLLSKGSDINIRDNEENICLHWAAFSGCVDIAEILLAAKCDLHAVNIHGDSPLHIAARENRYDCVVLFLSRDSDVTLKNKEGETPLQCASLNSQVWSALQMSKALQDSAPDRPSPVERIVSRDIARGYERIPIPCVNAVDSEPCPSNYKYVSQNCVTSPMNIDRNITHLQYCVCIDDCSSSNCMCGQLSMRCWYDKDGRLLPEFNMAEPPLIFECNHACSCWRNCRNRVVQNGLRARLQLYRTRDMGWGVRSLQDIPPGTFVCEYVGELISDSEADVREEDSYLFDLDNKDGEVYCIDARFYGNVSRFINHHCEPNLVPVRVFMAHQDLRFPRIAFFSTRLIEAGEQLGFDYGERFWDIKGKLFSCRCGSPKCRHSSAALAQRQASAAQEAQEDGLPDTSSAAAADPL
The series is described as follows: Inhibition of recombinant human GLP at 25 uM using biotinylated-Histone H3 peptide (1 to 21 residues) after 30 mins by AlphaLISA assay relative to control.

Series [5] concerns the target DNA (cytosine-5)-methyltransferase 1 (Homo sapiens, UniProt P26358). The series is described as follows: Inhibition of N-terminal GST-tagged recombinant full length human DNMT1 (2 to 1632 residues) using poly(dI-dC)):poly(dI-dC) as substrate preincubated for 20 mins followed by [3H]-SAM and measured after 60 mins by scintillation counting.

DNA (cytosine-5)-methyltransferase 1, sequence (P26358 whole entry, the tested form may be a part): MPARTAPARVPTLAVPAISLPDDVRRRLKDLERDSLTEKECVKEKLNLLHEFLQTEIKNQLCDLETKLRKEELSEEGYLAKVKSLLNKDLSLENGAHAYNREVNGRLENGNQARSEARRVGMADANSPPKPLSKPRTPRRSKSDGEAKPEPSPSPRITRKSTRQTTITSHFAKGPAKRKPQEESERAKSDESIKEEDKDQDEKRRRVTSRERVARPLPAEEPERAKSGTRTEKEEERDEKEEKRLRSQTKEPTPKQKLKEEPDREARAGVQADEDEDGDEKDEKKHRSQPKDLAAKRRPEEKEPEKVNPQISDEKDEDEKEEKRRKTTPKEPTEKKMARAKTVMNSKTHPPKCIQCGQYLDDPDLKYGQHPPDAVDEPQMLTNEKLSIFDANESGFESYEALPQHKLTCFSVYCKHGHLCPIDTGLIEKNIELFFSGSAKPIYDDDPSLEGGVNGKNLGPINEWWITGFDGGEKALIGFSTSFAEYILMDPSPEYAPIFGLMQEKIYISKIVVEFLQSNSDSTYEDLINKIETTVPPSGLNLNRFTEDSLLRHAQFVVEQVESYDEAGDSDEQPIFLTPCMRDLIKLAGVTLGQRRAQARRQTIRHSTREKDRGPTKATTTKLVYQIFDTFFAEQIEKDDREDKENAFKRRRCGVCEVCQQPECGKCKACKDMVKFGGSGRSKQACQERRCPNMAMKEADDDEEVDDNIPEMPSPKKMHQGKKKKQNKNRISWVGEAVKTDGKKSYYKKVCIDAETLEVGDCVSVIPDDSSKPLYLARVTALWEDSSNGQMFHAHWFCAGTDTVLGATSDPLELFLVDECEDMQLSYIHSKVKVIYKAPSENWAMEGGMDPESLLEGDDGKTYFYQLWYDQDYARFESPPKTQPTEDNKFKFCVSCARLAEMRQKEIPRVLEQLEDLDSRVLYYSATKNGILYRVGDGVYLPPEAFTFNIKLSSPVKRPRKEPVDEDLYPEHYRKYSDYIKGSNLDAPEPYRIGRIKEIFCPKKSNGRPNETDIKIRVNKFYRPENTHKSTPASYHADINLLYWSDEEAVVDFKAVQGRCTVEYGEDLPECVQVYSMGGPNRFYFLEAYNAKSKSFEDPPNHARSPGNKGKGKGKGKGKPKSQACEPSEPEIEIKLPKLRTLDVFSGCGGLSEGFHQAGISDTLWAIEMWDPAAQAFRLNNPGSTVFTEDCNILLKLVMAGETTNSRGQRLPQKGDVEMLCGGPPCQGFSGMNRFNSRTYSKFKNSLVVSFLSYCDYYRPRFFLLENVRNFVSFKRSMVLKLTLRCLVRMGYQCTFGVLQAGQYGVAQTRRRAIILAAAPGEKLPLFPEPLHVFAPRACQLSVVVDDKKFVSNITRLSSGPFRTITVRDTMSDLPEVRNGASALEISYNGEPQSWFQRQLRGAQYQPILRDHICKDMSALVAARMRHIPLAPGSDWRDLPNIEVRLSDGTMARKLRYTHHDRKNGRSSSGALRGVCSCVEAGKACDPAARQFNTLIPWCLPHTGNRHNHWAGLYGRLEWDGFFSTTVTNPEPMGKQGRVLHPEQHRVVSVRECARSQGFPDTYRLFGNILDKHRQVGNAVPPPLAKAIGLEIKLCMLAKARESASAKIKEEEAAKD
Protein arginine N-methyltransferase 3 (Homo sapiens), sequence (O60678 2-531 limits assumed): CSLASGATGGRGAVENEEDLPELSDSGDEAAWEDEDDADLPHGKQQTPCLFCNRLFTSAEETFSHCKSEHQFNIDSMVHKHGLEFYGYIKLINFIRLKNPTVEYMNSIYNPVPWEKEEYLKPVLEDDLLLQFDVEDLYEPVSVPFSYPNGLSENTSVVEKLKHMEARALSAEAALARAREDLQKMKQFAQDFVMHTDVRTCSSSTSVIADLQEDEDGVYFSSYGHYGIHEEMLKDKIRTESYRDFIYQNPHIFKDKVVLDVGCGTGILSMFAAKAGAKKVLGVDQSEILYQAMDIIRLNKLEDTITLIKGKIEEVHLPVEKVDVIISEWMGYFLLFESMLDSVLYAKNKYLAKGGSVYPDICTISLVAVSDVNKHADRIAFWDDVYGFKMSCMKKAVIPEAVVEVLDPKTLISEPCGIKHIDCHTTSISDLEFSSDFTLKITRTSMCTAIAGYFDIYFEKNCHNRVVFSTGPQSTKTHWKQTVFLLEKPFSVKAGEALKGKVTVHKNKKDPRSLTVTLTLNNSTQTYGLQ

On to `COc1cc2c(cc1OCCCN1CCCC1)N=C(C1CCCCC1)CN=C2NC1CCN(C(C)C)CC1`, for which the metabolised at 1 h in series [1] was found to be 2.25%. Moreover, the inhibition – broadly, the change of the read-out against control, counted positive when it falls – in series [2] is “inactive”. Besides, the Kd – broadly, the constant that tells how readily two partners part at equilibrium – in series [3] was found to be 1130 nM. In series [4], the inhibition was found to be 98%. The IC50 (in general, the concentration that gives 50% inhibition) in series [5] stood at 3100 nM.
